Experimental data: ChEMBL document CHEMBL4689842, “EUbOPEN Chemogenomics Library wave 1” (2021)

System: U2OS
Test: Multiplex assay against U2OS
Format: toxicity, cell-based
Conditions: human
Method in brief: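 Four dyes were applied at seeding to live cells: Hoechst33342, BioTracker Green Microtubule Cytoskeleton Dye, MitoTracker Red and Annexin V Alexa Fluor 680. Imaging after compound addition used a CQ1 microscope at 37°C and 5% CO2. CellPathfinder machine-learning gating then sorted cells into Hoechst high-intensity objects or normal cells, normal cells into healthy, pyknosed or fragmented nuclei, and pyknosed cells into mitotic or apoptotic, with tubulin, mitochondrial-mass and membrane-permeability phenotypes given as per cents of healthy-nucleus cells.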

[1] = 12 h, 1 µM, compound concentration 1 uM, replicate 1
[2] = 12 h, 1 µM, compound concentration 1 uM, replicate 2
[3] = 12 h, 10 µM, compound concentration 10 uM, replicate 1
[4] = 12 h, 10 µM, compound concentration 10 uM, replicate 2
[5] = 24 h, 1 µM, compound concentration 1 uM, replicate 1
[6] = 24 h, 1 µM, compound concentration 1 uM, replicate 2
[7] = 24 h, 10 µM, compound concentration 10 uM, replicate 1
[8] = 24 h, 10 µM, compound concentration 10 uM, replicate 2

## CNC(=O)c1ccc(Nc2nc(OC3CCCC3)c3c(-c4ccc5nc(C)oc5c4)c[nH]c3n2)c(OC)c1
[1]
  Population Apoptotic (%): 36%
  Population Fragmented Nuclei (%): 10%
  Population Healthy Nuclei (%): 64%
  Population Hoechst High Intensity Objects (%): 2%
  Population Membrane Permeable-Phenotype (%): 58%
  Population Mitochondria Different-Phenotype (%): 45%
  Population Mitotic Cells (%): 63%
  Population Normal (%): 97%
  Population Pyknosed Nuclei (%): 25%
[2]
  Population Apoptotic (%): 30%
  Population Fragmented Nuclei (%): 14%
  Population Healthy Nuclei (%): 72%
  Population Hoechst High Intensity Objects (%): 6%
  Population Membrane Permeable-Phenotype (%): 63%
  Population Mitochondria Different-Phenotype (%): 40%
  Population Mitotic Cells (%): 70%
  Population Normal (%): 93%
  Population Pyknosed Nuclei (%): 13%
  Population Tubulin-Different-Phenotype (%): 100%
[3]
  Population Apoptotic (%): 30%
  Population Fragmented Nuclei (%): 1%
  Population Healthy Nuclei (%): 87%
  Population Hoechst High Intensity Objects (%): 1%
  Population Membrane Permeable-Phenotype (%): 62%
  Population Mitochondria Different-Phenotype (%): 18%
  Population Mitotic Cells (%): 70%
  Population Normal (%): 98%
  Population Pyknosed Nuclei (%): 11%
  Population Tubulin-Different-Phenotype (%): 90%
[4]
  Population Apoptotic (%): 25%
  Population Fragmented Nuclei (%): 22%
  Population Healthy Nuclei (%): 72%
  Population Hoechst High Intensity Objects (%): 22%
  Population Membrane Permeable-Phenotype (%): 54%
  Population Mitochondria Different-Phenotype (%): 26%
  Population Mitotic Cells (%): 75%
  Population Normal (%): 77%
  Population Pyknosed Nuclei (%): 4%
  Population Tubulin-Different-Phenotype (%): 65%
[5]
  Population Apoptotic (%): 89%
  Population Fragmented Nuclei (%): 12%
  Population Healthy Nuclei (%): 8%
  Population Hoechst High Intensity Objects (%): 5%
  Population Membrane Permeable-Phenotype (%): 92%
  Population Mitochondria Different-Phenotype (%): 84%
  Population Mitotic Cells (%): 10%
  Population Normal (%): 94%
  Population Pyknosed Nuclei (%): 79%
  Population Tubulin-Different-Phenotype (%): 100%
[6]
  Population Apoptotic (%): 60%
  Population Fragmented Nuclei (%): 25%
  Population Healthy Nuclei (%): 48%
  Population Hoechst High Intensity Objects (%): 11%
  Population Membrane Permeable-Phenotype (%): 65%
  Population Mitochondria Different-Phenotype (%): 73%
  Population Mitotic Cells (%): 40%
  Population Normal (%): 88%
  Population Pyknosed Nuclei (%): 25%
[7]
  Population Apoptotic (%): 43%
  Population Fragmented Nuclei (%): 6%
  Population Healthy Nuclei (%): 73%
  Population Hoechst High Intensity Objects (%): 1%
  Population Membrane Permeable-Phenotype (%): 43%
  Population Mitochondria Different-Phenotype (%): 18%
  Population Mitotic Cells (%): 56%
  Population Normal (%): 98%
  Population Pyknosed Nuclei (%): 20%
  Population Tubulin-Different-Phenotype (%): 71%
[8]
  Population Apoptotic (%): 62%
  Population Fragmented Nuclei (%): 23%
  Population Healthy Nuclei (%): 67%
  Population Hoechst High Intensity Objects (%): 14%
  Population Membrane Permeable-Phenotype (%): 30%
  Population Mitochondria Different-Phenotype (%): 28%
  Population Mitotic Cells (%): 37%
  Population Normal (%): 85%
  Population Pyknosed Nuclei (%): 8%
  Population Tubulin-Different-Phenotype (%): 55%
